Data: ChEMBL document CHEMBL1122411 (J Med Chem, 1983)
pIC50, pKi: −log10 of the molar value.

Tests used:
[1] = molecular target: T1, Dihydrofolate reductase (Mus musculus) (UniProt P00375); assay: Binding affinity to Dihydrofolate reductase of L1210/R71 using spectrophotometric assay
T1 sequence (whole entry): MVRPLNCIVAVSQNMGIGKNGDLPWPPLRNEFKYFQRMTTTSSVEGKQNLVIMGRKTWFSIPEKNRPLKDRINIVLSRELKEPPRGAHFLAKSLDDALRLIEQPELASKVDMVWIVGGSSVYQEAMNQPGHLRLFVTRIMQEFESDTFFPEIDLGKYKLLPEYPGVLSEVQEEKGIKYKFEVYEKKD
Procedure, shortened: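 The enzyme was isolated from MTX-resistant L1210/R71 cultured cells and purified on MTX-agarose. The assay measured ΔA340 at 22 °C in 0.1 M Tris, pH 7.0, with 62 nM enzyme. Enzyme was preincubated 2 min with inhibitor and NADPH, and dihydrofolate was then added to start the reaction. ID₅₀ determined.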

Mus musculus [2] = assay: Toxicity in mice after 16-18 days at a dose of 9 mg/kg/day; value is 17/9; assay type: functional
Mus musculus [3] = species on record: Mus musculus; assay: Percentage increase in life span after 17-19 days; assay type: functional
Procedure, shortened: (§1)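 Male B6D2F1J mice (20–25 g), randomized after i.p. inoculation with 10^5 L1210 ascitic leukemia cells on day 0. Drug in water, pH 7.5–8.0, given i.p. on a q2d×5, qd×9 (from day 1) or b.i.d.×10 schedule; 5 mice per group. %ILS = [(T/C) − 1]100 from median survival days of treated versus control mice. Range is survival days.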

Mus musculus [4] = species on record: Mus musculus; assay: Percentage increase in life span after 10-24 days; assay type: functional; procedure, shortened: as §1
Mus musculus [5] = species on record: Mus musculus; assay: (§2) Percentage increase in life span after 12-20 days; assay type: functional; procedure, shortened: as §1
Mus musculus [6] = assay: Toxicity in mice after 12-22 days at a dose of 60 mg/kg/day; value is 21/9; assay type: functional
Mus musculus [7] = assay: Toxicity in mice after 9-24 days at a dose of 12 mg/kg/day; value is 18/9; assay type: functional
[8] = molecular target: Dihydrofolate reductase (Lactobacillus casei) (UniProt P00381); settings: Lacticaseibacillus casei
Dihydrofolate reductase (Lactobacillus casei), sequence (P00381 whole entry): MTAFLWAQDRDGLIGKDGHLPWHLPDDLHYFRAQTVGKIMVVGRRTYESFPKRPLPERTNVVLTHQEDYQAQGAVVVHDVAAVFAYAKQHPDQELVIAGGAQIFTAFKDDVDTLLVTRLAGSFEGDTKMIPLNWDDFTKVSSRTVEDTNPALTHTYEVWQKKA

Mus musculus [9] = assay: Toxicity in mice after 10-24 days at a dose of 15 mg/kg/day; value is 21/9; assay type: functional
Mus musculus [10] = assay: Toxicity in mice after 12-20 days at a dose of 20 mg/kg/day; value is 13/9; assay type: functional
Mus musculus [11] = species on record: Mus musculus; assay: Percentage increase in life span after 12-19 days; assay type: functional; procedure, shortened: as §1
Mus musculus [12] = assay: Weight change on day 7 in L1210 Lymphoid Leukemia in mice at a dose of 4 mg/kg/day (qdx9); assay type: functional
Procedure, shortened: (§3)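 Male B6D2F1J mice (20–25 g) were inoculated i.p. with 10⁵ L1210 ascites cells on day 0 and randomized into groups of 5. Drug in water at pH 7.5–8.0 was given i.p. daily for 9 days (qd×9) from day 1. Animals were weighed after 7 days, and the % body-weight change was recorded under a standard NCI protocol.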

[13] = system: Carboxypeptidase G1 (Pseudomonas); assay: Tested for substrate activity of compound for Carboxypeptidase G1
Mus musculus [14] = species on record: Mus musculus; assay: Percentage increase in life span after 9-11 days; assay type: functional; procedure, shortened: as §1
Mus musculus [15] = assay: Weight change on day 7 in L1210 Lymphoid Leukemia in mice at a dose of 20 mg/kg/day (qdx9); assay type: functional
Procedure, shortened: (§4)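 Male B6D2F₁J mice (20–25 g) bearing ip L1210 ascites (10⁵ cells, day 0) were used, 5 per group. Drug was given ip in water at pH 7.5–8.0 from day 1 on q2d×5, qd×9 or b.i.d.×10 schedules. Animals were weighed after 7 days and percent weight change recorded.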

Mus musculus [16] = assay: Weight change on day 7 in L1210 Lymphoid Leukemia in mice at a dose of 60 mg/kg/day (qdx9); assay type: functional; procedure, shortened: as §3
Mus musculus [17] = species on record: Mus musculus; assay: Percentage increase in life span after 16-18 days; assay type: functional; procedure, shortened: as §1
Mus musculus [18] = species on record: Mus musculus; assay: Percentage increase in life span after 12-16 days; assay type: functional; procedure, shortened: as §1
Mus musculus [19] = assay: Toxicity in mice after 17-19 days at a dose of 40 mg/kg/day; value is 18/9; assay type: functional
[20] = molecular target: Dihydrofolate reductase (Lactobacillus casei) (UniProt P00381); settings: Lacticaseibacillus casei; remark: listed apart in the source
Mus musculus [21] = species on record: Mus musculus; assay: Percentage increase in life span after 12-22 days; assay type: functional; procedure, shortened: as §1
Mus musculus [22] = species on record: Mus musculus; assay: Percentage increase in life span after 8-17 days; assay type: functional; procedure, shortened: as §1
Mus musculus [23] = assay: Toxicity in mice after 8-17 days at a dose of 4 mg/kg/day; value is 11/8.5; assay type: functional
[24] = molecular target: T1, Dihydrofolate reductase (Mus musculus)
Mus musculus [25] = species on record: Mus musculus; assay: as §2; assay type: functional; procedure, shortened: as §1; remark: listed apart in the source
Mus musculus [26] = species on record: Mus musculus; assay: Percentage increase in life span after 9-24 days; assay type: functional; procedure, shortened: as §1
Mus musculus [27] = assay: Weight change on day 7 in L1210 Lymphoid Leukemia in mice at a dose of 2 mg/kg/day (qdx9); assay type: functional; procedure, shortened: as §4
Mus musculus [28] = assay: Toxicity in mice after 12-16 days at a dose of 20 mg/kg/day; value is 14/9; assay type: functional
Mus musculus [29] = assay: Weight change on day 7 in L1210 Lymphoid Leukemia in mice at a dose of 8 mg/kg/day (qdx9); assay type: functional; procedure, shortened: as §3
Mus musculus [30] = assay: Weight change on day 7 in L1210 Lymphoid Leukemia in mice at a dose of 40 mg/kg/day (qdx9); assay type: functional; procedure, shortened: as §3
Mus musculus [31] = assay: Weight change on day 7 in L1210 Lymphoid Leukemia in mice at a dose of 12 mg/kg/day (b.i.d. x10); assay type: functional; procedure, shortened: as §4
Mus musculus [32] = assay: Weight change on day 7 in L1210 Lymphoid Leukemia in mice at a dose of 9 mg/kg/day (b.i.d. x10); assay type: functional
Procedure, shortened: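 L1210 ascitic leukemia was implanted i.p. (10⁵ cells, day 0) in male B6D2F1J mice of 20–25 g, 5 per group. Dosing was b.i.d.×10, except that on days 5 and 6 a single double-dose injection was given. The % weight change was recorded at day 7.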

Mus musculus [33] = assay: Toxicity in mice after 9-11 days at a dose of 2 mg/kg/day; value is 10/8.5; assay type: functional
[34] = Tested for substrate activity of compound for Carboxypeptidase G1 (exp 2)
Procedure, shortened: (§5)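 Cleavage by carboxypeptidase G₁ was followed as the A320 change on release of the pteroate. Conditions were 37 °C in 0.05 M potassium phosphate, pH 6.7, with 100 μM ZnSO₄. Enzyme was diluted in 1% BSA to give ΔA320 of 0.02–0.2/min. Km and Vmax came from Lineweaver-Burk plots. Ki came from competitive runs varying analogue against fixed MTX, or vice versa.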

Mus musculus [35] = assay: Toxicity in mice after 12-20 days at a dose of 40 mg/kg/day; value is 14/9; assay type: functional
L1210 = assay: cytotoxicity against L1210 cells; assay type: functional; settings: Mus musculus, read-out: ID50 (the source's name)
[36] = molecular target: T1, Dihydrofolate reductase (Mus musculus); assay: Binding affinity to Dihydrofolate reductase of L1210 cell line using [H]MTX as radioligand; assay type: cell-based
Procedure, shortened: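 Competitive [³H]MTX binding to dihydrofolate reductase from L1210 leukemia. Ascites cells from tumor-bearing mice were washed and lysed before use. The assay ran at 37 °C in 0.1 M potassium phosphate, pH 6.8. ID₅₀ was read as inhibition of radioligand binding, with MTX included in each experiment.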

Mus musculus [37] = assay: Toxicity in mice after 12-19 days at a dose of 8 mg/kg/day; value is 12/8.5; assay type: functional
Mus musculus [38] = assay: Weight change on day 7 in L1210 Lymphoid Leukemia in mice at a dose of 15 mg/kg/day (b.i.d. x10); assay type: functional; procedure, shortened: as §4
[39] = Tested for substrate activity of compound for Carboxypeptidase G1; parameters: species or system Mus musculus; procedure, shortened: as §5

SMILES: CN(Cc1cnc2nc(N)nc(N)c2n1)c1ccc(C(=O)NC(CCCC(=O)O)C(=O)O)cc1 (stereo unspecified)
- ID50 [1]: 0.039 µM
- T/C (Mus musculus [2]): 17
- ILS (Mus musculus [3]): 100%
- ILS (Mus musculus [4]): 133%
- ILS (Mus musculus [5]): 44%
- T/C (Mus musculus [6]): 21
- T/C (Mus musculus [7]): 18
- ID50 [8]: 0.0069 µM
- T/C (Mus musculus [9]): 21
- T/C (Mus musculus [10]): 13
- ILS (Mus musculus [11]): 41%
- Weight change (Mus musculus [12]): 7%
- Km [13]: 196 µM
- Vmax [13]: 0.124 min⁻¹
- ILS (Mus musculus [14]): 18%
- Weight change (Mus musculus [15]): 7%
- Weight change (Mus musculus [16]): -6%
- ILS (Mus musculus [17]): 89%
- ILS (Mus musculus [18]): 56%
- T/C (Mus musculus [19]): 18
- ID50 [20]: 0.012 µM
- ILS (Mus musculus [21]): 133%
- ILS (Mus musculus [22]): 29%
- T/C (Mus musculus [23]): 11
- ID50 [24]: 0.0067 µM
- ILS (Mus musculus [25]): 55%
- ILS (Mus musculus [26]): 100%
- Weight change (Mus musculus [27]): 10%
- T/C (Mus musculus [28]): 14
- Weight change (Mus musculus [29]): 2%
- Weight change (Mus musculus [30]): 2%
- Weight change (Mus musculus [31]): -3%
- Weight change (Mus musculus [32]): -3%
- T/C (Mus musculus [33]): 10
- pKi [34]: 5.49
- T/C (Mus musculus [35]): 14
- pIC50 (L1210): 7.52
- ID50 [36]: 0.0014 µM
- T/C (Mus musculus [37]): 12
- Weight change (Mus musculus [38]): -7%
- pKi [39]: 5.56
